The results in this text go back to ChEMBL document CHEMBL3797186, “Single Residue Substitutions That Confer Voltage-Gated Sodium Ion Channel Subtype Selectivity in the NaV1.7 Inhibitory Peptide GpTx-1” (J Med Chem, 2016).

Holding throughout (format): cell-based
Test [1] addresses T1, Sodium channel protein type 9 subunit alpha (Homo sapiens, UniProt Q15858). The test is described as follows: Inhibition of human Nav1.7 expressed in HEK293 cells assessed as inward peak current by ion-works quattro patch clamp electrophysiology method.
Test [2] addresses T2, Sodium channel protein type 5 subunit alpha (Homo sapiens, UniProt Q14524). The test can be described thus: Inhibition of human Nav1.5 expressed in HEK293 cells assessed as inward peak current by ion-works quattro patch clamp electrophysiology method. Put shortly: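 Stable HEK293 line expressing human NaV1.5, recorded by population patch clamp on the IonWorks Quattro.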

Test [3] addresses T2, Sodium channel protein type 5 subunit alpha. The test is described as follows: Inhibition of human Nav1.5 expressed in HEK293 cells by whole cell patch clamp electrophysiology method. Put shortly:
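Stable HEK293 line expressing human NaV1.5, recorded on the PatchXpress 7000A. Percent inhibition versus concentration was pooled from at least 10 cells, with two to three points per concentration. The pooled set was fitted with a four-parameter Hill equation to give a single IC50 curve.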

The target of test [4] is T1, Sodium channel protein type 9 subunit alpha. The test can be described thus: Inhibition of human Nav1.7 expressed in HEK293 cells by whole cell patch clamp electrophysiology method.

Structures are written as SMILES. Positions of bridges follow the written chain, without caps; N, C: chain ends. Non-standard residues stand in square brackets, D forms with d. Residues, ends and D or L forms follow the SMILES beside them. 1Nal = N[C@@H](Cc1cccc2ccccc12)C(=O)O

T2 sequence (Q14524 whole entry): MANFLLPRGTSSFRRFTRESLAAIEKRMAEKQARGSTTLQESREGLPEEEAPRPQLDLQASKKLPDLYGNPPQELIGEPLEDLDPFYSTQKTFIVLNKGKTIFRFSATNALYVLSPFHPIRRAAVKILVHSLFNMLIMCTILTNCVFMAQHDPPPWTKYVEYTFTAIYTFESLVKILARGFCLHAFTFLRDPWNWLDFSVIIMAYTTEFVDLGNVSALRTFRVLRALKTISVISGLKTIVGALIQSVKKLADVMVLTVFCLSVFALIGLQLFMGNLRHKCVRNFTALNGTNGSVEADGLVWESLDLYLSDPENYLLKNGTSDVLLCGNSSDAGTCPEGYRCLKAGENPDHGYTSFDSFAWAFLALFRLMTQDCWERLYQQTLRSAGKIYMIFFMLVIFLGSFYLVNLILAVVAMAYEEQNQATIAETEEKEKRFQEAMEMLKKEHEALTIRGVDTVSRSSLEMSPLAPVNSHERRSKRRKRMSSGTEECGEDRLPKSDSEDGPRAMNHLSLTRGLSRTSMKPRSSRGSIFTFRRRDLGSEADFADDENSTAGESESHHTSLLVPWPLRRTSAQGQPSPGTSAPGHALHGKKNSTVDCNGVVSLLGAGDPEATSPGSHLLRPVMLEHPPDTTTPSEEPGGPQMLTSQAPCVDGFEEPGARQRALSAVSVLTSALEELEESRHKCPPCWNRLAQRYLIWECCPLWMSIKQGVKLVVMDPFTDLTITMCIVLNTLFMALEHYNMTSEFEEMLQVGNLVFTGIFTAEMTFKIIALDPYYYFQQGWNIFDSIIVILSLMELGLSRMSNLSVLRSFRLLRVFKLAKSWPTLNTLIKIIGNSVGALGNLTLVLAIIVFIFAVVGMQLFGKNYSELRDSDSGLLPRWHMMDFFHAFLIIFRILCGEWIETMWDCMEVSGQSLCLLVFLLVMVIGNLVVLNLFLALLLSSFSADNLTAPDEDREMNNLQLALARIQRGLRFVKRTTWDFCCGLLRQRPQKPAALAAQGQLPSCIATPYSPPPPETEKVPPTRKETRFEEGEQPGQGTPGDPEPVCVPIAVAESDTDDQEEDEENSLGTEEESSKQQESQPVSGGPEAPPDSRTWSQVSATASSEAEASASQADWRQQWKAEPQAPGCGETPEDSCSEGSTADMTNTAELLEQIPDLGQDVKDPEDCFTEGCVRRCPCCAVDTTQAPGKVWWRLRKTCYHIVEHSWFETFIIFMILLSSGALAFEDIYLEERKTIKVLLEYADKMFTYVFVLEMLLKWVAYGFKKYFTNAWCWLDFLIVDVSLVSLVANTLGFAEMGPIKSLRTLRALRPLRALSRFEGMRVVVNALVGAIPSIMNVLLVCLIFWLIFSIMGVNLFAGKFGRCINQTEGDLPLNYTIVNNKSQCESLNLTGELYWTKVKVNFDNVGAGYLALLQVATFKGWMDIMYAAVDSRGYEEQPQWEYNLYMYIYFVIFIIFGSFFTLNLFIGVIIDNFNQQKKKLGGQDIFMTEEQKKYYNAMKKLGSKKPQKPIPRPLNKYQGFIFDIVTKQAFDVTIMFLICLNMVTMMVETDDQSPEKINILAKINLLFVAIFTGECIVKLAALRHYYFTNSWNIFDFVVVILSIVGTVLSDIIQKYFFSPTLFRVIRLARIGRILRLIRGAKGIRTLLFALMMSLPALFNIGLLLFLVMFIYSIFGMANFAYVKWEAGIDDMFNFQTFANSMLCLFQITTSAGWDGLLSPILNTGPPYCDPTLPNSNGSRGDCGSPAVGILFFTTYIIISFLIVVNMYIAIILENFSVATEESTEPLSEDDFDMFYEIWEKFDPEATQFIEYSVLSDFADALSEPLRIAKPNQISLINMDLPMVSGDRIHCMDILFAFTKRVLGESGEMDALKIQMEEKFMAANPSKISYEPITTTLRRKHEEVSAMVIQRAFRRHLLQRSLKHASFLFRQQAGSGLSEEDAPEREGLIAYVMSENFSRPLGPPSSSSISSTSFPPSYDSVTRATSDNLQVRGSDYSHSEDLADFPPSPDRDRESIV
T1 sequence (Q15858 whole entry): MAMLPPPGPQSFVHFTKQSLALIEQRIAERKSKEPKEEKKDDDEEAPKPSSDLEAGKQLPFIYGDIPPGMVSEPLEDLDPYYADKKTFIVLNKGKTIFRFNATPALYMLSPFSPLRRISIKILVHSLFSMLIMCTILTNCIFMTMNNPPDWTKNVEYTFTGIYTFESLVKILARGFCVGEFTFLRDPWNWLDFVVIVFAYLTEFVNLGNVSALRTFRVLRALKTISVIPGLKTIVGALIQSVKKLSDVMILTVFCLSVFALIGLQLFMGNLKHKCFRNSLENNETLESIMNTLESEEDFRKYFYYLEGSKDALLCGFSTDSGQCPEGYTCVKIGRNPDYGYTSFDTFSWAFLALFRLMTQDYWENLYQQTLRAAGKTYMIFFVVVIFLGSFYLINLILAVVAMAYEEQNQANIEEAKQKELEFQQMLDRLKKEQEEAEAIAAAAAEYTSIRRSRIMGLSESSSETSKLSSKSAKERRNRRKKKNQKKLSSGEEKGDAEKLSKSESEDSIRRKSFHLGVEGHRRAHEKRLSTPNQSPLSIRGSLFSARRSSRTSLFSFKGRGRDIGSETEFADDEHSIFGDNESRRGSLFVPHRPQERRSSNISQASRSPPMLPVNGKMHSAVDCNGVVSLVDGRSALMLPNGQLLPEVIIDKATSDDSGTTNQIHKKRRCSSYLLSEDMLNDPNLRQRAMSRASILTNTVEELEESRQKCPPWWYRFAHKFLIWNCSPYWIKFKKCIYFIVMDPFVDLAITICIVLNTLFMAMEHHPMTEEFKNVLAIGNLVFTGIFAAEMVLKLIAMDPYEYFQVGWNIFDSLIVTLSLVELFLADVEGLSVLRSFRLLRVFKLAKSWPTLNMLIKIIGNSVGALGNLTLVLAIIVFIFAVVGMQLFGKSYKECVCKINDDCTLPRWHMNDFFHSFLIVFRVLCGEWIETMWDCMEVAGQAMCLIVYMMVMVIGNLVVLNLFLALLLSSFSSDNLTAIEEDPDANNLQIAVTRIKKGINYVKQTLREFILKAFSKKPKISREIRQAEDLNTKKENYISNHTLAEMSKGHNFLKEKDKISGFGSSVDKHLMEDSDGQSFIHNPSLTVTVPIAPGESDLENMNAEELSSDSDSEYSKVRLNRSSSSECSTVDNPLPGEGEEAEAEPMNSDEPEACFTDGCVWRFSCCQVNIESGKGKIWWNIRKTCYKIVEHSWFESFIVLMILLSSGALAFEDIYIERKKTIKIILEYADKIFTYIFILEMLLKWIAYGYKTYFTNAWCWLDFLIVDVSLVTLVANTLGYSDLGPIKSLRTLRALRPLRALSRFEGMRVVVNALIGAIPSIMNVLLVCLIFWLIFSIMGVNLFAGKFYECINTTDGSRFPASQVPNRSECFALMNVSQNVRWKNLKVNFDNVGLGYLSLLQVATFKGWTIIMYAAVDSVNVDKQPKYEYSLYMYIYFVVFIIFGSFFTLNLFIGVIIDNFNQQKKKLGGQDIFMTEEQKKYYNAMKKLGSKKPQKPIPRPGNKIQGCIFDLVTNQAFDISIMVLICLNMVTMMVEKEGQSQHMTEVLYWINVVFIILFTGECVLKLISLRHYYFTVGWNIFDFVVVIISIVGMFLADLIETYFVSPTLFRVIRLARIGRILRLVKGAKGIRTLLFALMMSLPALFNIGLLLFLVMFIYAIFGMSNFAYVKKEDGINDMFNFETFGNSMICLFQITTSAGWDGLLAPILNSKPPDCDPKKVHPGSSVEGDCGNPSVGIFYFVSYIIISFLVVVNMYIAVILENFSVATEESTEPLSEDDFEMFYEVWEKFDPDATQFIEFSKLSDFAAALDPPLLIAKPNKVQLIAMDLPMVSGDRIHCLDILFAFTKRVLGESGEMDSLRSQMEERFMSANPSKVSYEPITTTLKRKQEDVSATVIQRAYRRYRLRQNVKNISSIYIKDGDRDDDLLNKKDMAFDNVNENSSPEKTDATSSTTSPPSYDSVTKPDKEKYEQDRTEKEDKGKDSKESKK

Take `CC[C@H](C)[C@@H]1NC(=O)[C@@H]2CSSC[C@@H]3NC(=O)[C@H](C(C)C)NC(=O)[C@H](CC(C)C)NC(=O)[C@H](CC(N)=O)NC(=O)[C@@H]4CCCN4C(=O)[C@H](CCCNC(=N)N)NC(=O)[C@H](CSSC[C@H](NC(=O)[C@@H](N)CC(=O)O)C(=O)N[C@@H](CC(C)C)C(=O)N[C@@H](CCCNC(=N)N)C(=O)N[C@@H](Cc4ccccc4)C(=O)N[C@@H](CCSC)C(=O)N[C@@H](CCCNC(=N)N)C(=O)N[C@@H](CCCCN)C(=O)N2)NC(=O)[C@H](CSSC[C@@H](C(=O)N[C@@H](CCCCN)C(=O)N[C@@H](Cc2ccc(O)cc2)C(=O)N[C@H](C(=O)N[C@@H](Cc2ccccc2)C(N)=O)C(C)C)NC(=O)[C@H](Cc2c[nH]c4ccccc24)NC(=O)[C@H](CCCCN)NC(=O)[C@H](Cc2cnc[nH]2)NC(=O)[C@H]([C@@H](C)O)NC(=O)[C@H](CCCNC(=N)N)NC(=O)[C@H](CO)NC3=O)NC(=O)[C@H](CCCCN)NC(=O)[C@H](CC(=O)O)NC(=O)[C@H](CC(N)=O)NC(=O)[C@H](CC(=O)O)NC(=O)[C@@H]2CCCN2C1=O` (H-DCLRFMRKCIPDNDKCCRPNLVCSRTHKWCKYVF-NH2; disulfide 2-17, 9-23, 16-30): the IC50 in test [1] was 230 nM; in test [2], over 5000 nM; in test [3] it was 4500 nM.
In the case of `CC[C@H](C)[C@@H]1NC(=O)[C@@H]2CSSC[C@@H]3NC(=O)[C@H](C(C)C)NC(=O)[C@H](CC(C)C)NC(=O)[C@H](CC(N)=O)NC(=O)[C@@H]4CCCN4C(=O)[C@H](CCCNC(=N)N)NC(=O)[C@H](CSSC[C@H](NC(=O)[C@@H](N)CC(=O)O)C(=O)N[C@@H](CC(C)C)C(=O)NCC(=O)N[C@@H](Cc4ccccc4)C(=O)N[C@@H](CCSC)C(=O)N[C@@H](CCCNC(=N)N)C(=O)N[C@@H](CCCCN)C(=O)N2)NC(=O)[C@H](CSSC[C@@H](C(=O)N[C@@H](CCCCN)C(=O)N[C@@H](Cc2ccc(O)cc2)C(=O)N[C@H](C(=O)N[C@@H](Cc2ccccc2)C(N)=O)C(C)C)NC(=O)[C@H](Cc2c[nH]c4ccccc24)NC(=O)[C@H](CCC(N)=O)NC(=O)[C@H](Cc2cnc[nH]2)NC(=O)[C@H]([C@@H](C)O)NC(=O)[C@H](CCCNC(=N)N)NC(=O)[C@H](CO)NC3=O)NC(=O)[C@H](CCCCN)NC(=O)[C@H](CC(=O)O)NC(=O)[C@H](CC(N)=O)NC(=O)[C@H](CC(=O)O)NC(=O)[C@@H]2CCCN2C1=O` (H-DCLGFMRKCIPDNDKCCRPNLVCSRTHQWCKYVF-NH2; disulfide 2-17, 9-23, 16-30), the IC50 in test [1] was 200 nM; in test [3] it was over 10000 nM.
For `CC[C@H](C)[C@@H]1NC(=O)[C@@H]2CSSC[C@@H]3NC(=O)[C@H](C(C)C)NC(=O)[C@H](CC(C)C)NC(=O)[C@H](CC(N)=O)NC(=O)[C@@H]4CCCN4C(=O)[C@H](CCCNC(=N)N)NC(=O)[C@H](CSSC[C@H](NC(=O)[C@@H](N)CC(=O)O)C(=O)N[C@@H](CC(C)C)C(=O)NCC(=O)N[C@@H](Cc4ccccc4)C(=O)N[C@@H](CCSC)C(=O)N[C@@H](CCCNC(=N)N)C(=O)N[C@@H](CCCCN)C(=O)N2)NC(=O)[C@H](CSSC[C@@H](C(=O)N[C@@H](CCCCN)C(=O)N[C@@H](Cc2cccc4ccccc24)C(=O)N[C@H](C(=O)N[C@@H](Cc2ccccc2)C(N)=O)C(C)C)NC(=O)[C@H](Cc2c[nH]c4ccccc24)NC(=O)[C@H](CCCCN)NC(=O)[C@H](Cc2cnc[nH]2)NC(=O)[C@H]([C@@H](C)O)NC(=O)[C@H](CCCNC(=N)N)NC(=O)[C@H](CO)NC3=O)NC(=O)[C@H](CCCCN)NC(=O)[C@H](CC(=O)O)NC(=O)[C@H](CC(N)=O)NC(=O)[C@H](CC(=O)O)NC(=O)[C@@H]2CCCN2C1=O` (H-DCLGFMRKCIPDNDKCCRPNLVCSRTHKWCK[1Nal]VF-NH2; disulfide 2-17, 9-23, 16-30), the values for the IC50 in test [1], in test [2] and in test [3] were 9 nM, 3500 nM and 1000 nM, respectively.
Regarding `CSCC[C@@H]1NC(=O)[C@H](Cc2ccccc2)NC(=O)CNC(=O)[C@H](CC(C)C)NC(=O)[C@@H](NC(=O)[C@@H](N)CC(=O)O)CSSC[C@@H]2NC(=O)[C@@H]3CSSC[C@@H](C(=O)N[C@@H](CCCCN)C(=O)N[C@@H](Cc4ccc(O)cc4)C(=O)N[C@H](C(=O)N[C@@H](Cc4ccccc4)C(N)=O)C(C)C)NC(=O)[C@H](Cc4c[nH]c5ccccc45)NC(=O)[C@H](CCCCN)NC(=O)[C@H](Cc4c[nH]cn4)NC(=O)[C@H]([C@@H](C)O)NC(=O)[C@H](CCCNC(=N)N)NC(=O)[C@H](CO)NC(=O)[C@H](CSSC[C@H](NC(=O)[C@H](CCCCN)NC(=O)[C@H](CCCNC(=N)N)NC1=O)C(=O)N[C@@H](Cc1cccc4ccccc14)C(=O)N1CCC[C@H]1C(=O)N[C@@H](CC(=O)O)C(=O)N[C@@H](CC(N)=O)C(=O)N[C@@H](CC(=O)O)C(=O)N[C@@H](CCCCN)C(=O)N3)NC(=O)[C@H](C(C)C)NC(=O)[C@H](CC(C)C)NC(=O)[C@H](CC(N)=O)NC(=O)[C@@H]1CCCN1C(=O)[C@H](CCCNC(=N)N)NC2=O`, the IC50 was 160 nM in test [1], over 5000 nM in test [2] and 6 nM in test [4].
Consider `CC[C@H](C)[C@@H]1NC(=O)[C@@H]2CSSC[C@@H]3NC(=O)[C@H](C(C)C)NC(=O)[C@H](CC(C)C)NC(=O)[C@H](CC(N)=O)NC(=O)[C@@H]4CCCN4C(=O)[C@H](CCCNC(=N)N)NC(=O)[C@H](CSSC[C@H](N)C(=O)N[C@@H](CC(C)C)C(=O)NCC(=O)N[C@@H](Cc4ccccc4)C(=O)N[C@@H](CCSC)C(=O)N[C@@H](CCCNC(=N)N)C(=O)N[C@@H](CCCCN)C(=O)N2)NC(=O)[C@H](CSSC[C@@H](C(=O)N[C@@H](CCCCN)C(=O)N[C@@H](Cc2ccc(O)cc2)C(=O)N[C@H](C(=O)N[C@@H](Cc2ccccc2)C(N)=O)C(C)C)NC(=O)[C@H](Cc2c[nH]c4ccccc24)NC(=O)[C@H](CCCCN)NC(=O)[C@H](Cc2cnc[nH]2)NC(=O)[C@H]([C@@H](C)O)NC(=O)[C@H](CCCNC(=N)N)NC(=O)[C@H](CO)NC3=O)NC(=O)[C@H](CCCCN)NC(=O)[C@H](CC(=O)O)NC(=O)[C@H](CC(N)=O)NC(=O)[C@H](CC(=O)O)NC(=O)[C@@H]2CCCN2C1=O` (H-CLGFMRKCIPDNDKCCRPNLVCSRTHKWCKYVF-NH2; disulfide 1-16, 8-22, 15-29), for which the results for the IC50 in test [2] and in test [4] were over 5000 nM and 8 nM, respectively.
In the same order, the values of `CC[C@H](C)[C@@H]1NC(=O)[C@@H]2CSSC[C@@H]3NC(=O)[C@H](C(C)C)NC(=O)[C@H](CC(C)C)NC(=O)[C@H](CC(N)=O)NC(=O)[C@@H]4CCCN4C(=O)[C@H](CCCNC(=N)N)NC(=O)[C@H](CSSC[C@H](NC(=O)[C@@H](N)CC(=O)O)C(=O)N[C@@H](CC(C)C)C(=O)NCC(=O)N[C@@H](Cc4ccccc4)C(=O)N[C@@H](CCSC)C(=O)N[C@@H](CCCNC(=N)N)C(=O)N[C@@H](CCCCN)C(=O)N2)NC(=O)[C@H](CSSC[C@@H](C(=O)N[C@@H](CCCCN)C(=O)N[C@@H](Cc2c[nH]c4ccccc24)C(=O)N[C@H](C(=O)N[C@@H](Cc2ccccc2)C(N)=O)C(C)C)NC(=O)[C@H](Cc2c[nH]c4ccccc24)NC(=O)[C@H](CCCCN)NC(=O)[C@H](Cc2c[nH]cn2)NC(=O)[C@H]([C@@H](C)O)NC(=O)[C@H](CCCNC(=N)N)NC(=O)[C@H](CO)NC3=O)NC(=O)[C@H](CCCCN)NC(=O)[C@H](CC(=O)O)NC(=O)[C@H](CC(N)=O)NC(=O)[C@H](CC(=O)O)NC(=O)[C@@H]2CCCN2C1=O` (H-DCLGFMRKCIPDNDKCCRPNLVCSRTHKWCKWVF-NH2; disulfide 2-17, 9-23, 16-30) are over 5000 nM and 12 nM.
Consider `CC[C@H](C)[C@@H]1NC(=O)[C@@H]2CSSC[C@@H]3NC(=O)[C@H](C(C)C)NC(=O)[C@H](CC(C)C)NC(=O)[C@H](CC(N)=O)NC(=O)[C@@H]4CCCN4C(=O)[C@H](CCCNC(=N)N)NC(=O)[C@H](CSSC[C@H](NC(=O)[C@@H](N)CC(=O)O)C(=O)N[C@@H](CC(C)C)C(=O)N[C@@H](CCCCN)C(=O)N[C@@H](Cc4ccccc4)C(=O)N[C@@H](CCSC)C(=O)N[C@@H](CCCNC(=N)N)C(=O)N[C@@H](CCCCN)C(=O)N2)NC(=O)[C@H](CSSC[C@@H](C(=O)N[C@@H](CCCCN)C(=O)N[C@@H](Cc2ccc(O)cc2)C(=O)N[C@H](C(=O)N[C@@H](Cc2ccccc2)C(N)=O)C(C)C)NC(=O)[C@H](Cc2c[nH]c4ccccc24)NC(=O)[C@H](CCCCN)NC(=O)[C@H](Cc2cnc[nH]2)NC(=O)[C@H]([C@@H](C)O)NC(=O)[C@H](CCCNC(=N)N)NC(=O)[C@H](CO)NC3=O)NC(=O)[C@H](CCCCN)NC(=O)[C@H](CC(=O)O)NC(=O)[C@H](CC(N)=O)NC(=O)[C@H](CC(=O)O)NC(=O)[C@@H]2CCCN2C1=O` (H-DCLKFMRKCIPDNDKCCRPNLVCSRTHKWCKYVF-NH2; disulfide 2-17, 9-23, 16-30), for which the IC50 in test [1] was 210 nM; in test [2], over 5000 nM; in test [3], 10100 nM.
Turning to `CC[C@H](C)[C@@H]1NC(=O)[C@@H]2CSSC[C@@H]3NC(=O)[C@H](C(C)C)NC(=O)[C@H](CC(C)C)NC(=O)[C@H](CC(N)=O)NC(=O)[C@@H]4CCCN4C(=O)[C@H](CCCNC(=N)N)NC(=O)[C@H](CSSC[C@H](NC(=O)[C@@H](N)CC(=O)O)C(=O)N[C@@H](CC(C)C)C(=O)NCC(=O)N[C@@H](Cc4ccccc4)C(=O)N[C@@H](CCSC)C(=O)N[C@@H](CCCNC(=N)N)C(=O)N[C@@H](CCCCN)C(=O)N2)NC(=O)[C@H](CSSC[C@@H](C(=O)N[C@@H](CCCCN)C(=O)N[C@@H](Cc2ccc(O)cc2)C(=O)N[C@H](C(=O)N[C@@H](Cc2ccccc2)C(N)=O)C(C)C)NC(=O)[C@H](Cc2c[nH]c4ccccc24)NC(=O)[C@H](CCCCN)NC(=O)[C@H](Cc2c[nH]cn2)NC(=O)[C@H]([C@@H](C)O)NC(=O)[C@H](CCCNC(=N)N)NC(=O)[C@H](CO)NC3=O)NC(=O)[C@H](CCCCN)NC(=O)[C@H](CC(=O)O)NC(=O)[C@H](Cc2cccc3ccccc23)NC(=O)[C@H](CC(=O)O)NC(=O)[C@@H]2CCCN2C1=O` (H-DCLGFMRKCIPD[1Nal]DKCCRPNLVCSRTHKWCKYVF-NH2; disulfide 2-17, 9-23, 16-30), the IC50 was 130 nM in test [1], over 5000 nM in test [2] and 7800 nM in test [3].
